Bioassay records from PubChem.
Hits are enriched below; roughly 0.83% of the tested compounds scored in any of these assays.
zfTRPN1 agonist = zebrafish TRPN1 channel agonists, primary screen, cell-based, HEK293, calcium fluorescence; transient receptor potential cation channel N1 (TRPN1/NompC), Danio rerio; HEK293 zebrafish TRPN1-YFP, Fluo-8 calcium fluorescence; 100% = response to 87 µM carbachol; activation, % at 3 µM; 0.18% of 220,000 active; AID 1424, 2008;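 active = activation above its plate's cutoff, the mean activation of test wells on that plate plus 3 SD, cut at about 19% in these data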;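 note: 0% = DMSO alone and 100% = 87 µM carbachol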
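System: zebrafish TRPN1-YFP in HEK293 cells / Dosing: 3 µM single point / Timing: dye loading 1 h at 37 °C, then 30 min room temperature / Signal: Fluo-8 calcium fluorescence, excitation 470-495 nm, emission 515-575 nm / Read-out basis: percent activation from peak over basal fluorescence ratio, control-normalized / Control set: high carbachol 87 µM, low DMSO alone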
CRFR2-BP ag = agonists of CRF-BP/CRF-R2 complex, primary screen, cell-based, HEK293, calcium dye fluorescence, uHTS. AID 588473, 2011. calcium dye fluorescence (FLIPR); percent of saturating CRF peptide response. CRF-binding protein / CRF receptor 2 complex (human). activation, % at 13.2 µM. 0.46% of 350,000 active;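 active = activation of at least 50%, plus an integration ratio under a set limit after plate pattern correction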;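 note: plate controls were neutral control wells without compound for no effect and CRF at EC100 for full effect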
TRPML3 ag = human TRPML3 channel agonists, primary screen, cell-based, HEK293 TRPML3-YFP, Fluo-8 calcium fluorescence, 3 µM. 100% = the carbachol control signal. 0.29% of 220,000 active. AID 1448, 2008. activation, % at 3 µM;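 active = activation above its plate's cutoff, the mean activation of the plate's test wells plus 3 SD, cut at about 12% in these data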;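 note: 0% = DMSO only wells and 100% = carbachol wells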
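system = HEK293 cells stably carrying human TRPML3-YFP | doses = one concentration, 3 µM nominal, 0.3% DMSO | timing = dye loading 1 h 37 °C then 30 min ambient, 125 s read | detection = Fluo-8 calcium dye fluorescence, ex 470-495, em 515-575 nm | benchmarks = high control carbachol 87 µM, low control DMSO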
OXTR ag = human OXTR agonists, primary screen, fluorescence, CHO-OTR cells, Fluo-8 calcium | activation, % at 3 µM | Fluo-8 calcium fluorescence; normalized: DMSO 0%, oxytocin 100% | 0.32% of 320,000 active;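 active = activation above the mean of all tested compounds plus 3 SD, cutoff set per screening run, cut at about 20% in these data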;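 note: peak over basal fluorescence ratio from a 100 s FLIPR kinetic read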
V1aR counter = agonists of human V1a receptor, primary screen, counter-screen for OXTR agonist project, fluorescence, CHO-V1R cells | Vasopressin V1a receptor (Homo sapiens), P37288 | Fluo-8 calcium fluorescence, agonist mode; 0% DMSO, 100% 3 nM vasopressin | activation, % at 3 µM | 0.25% of 320,000 active | AID 2797, 2010;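 active = activation above the mean activation of all tested compounds plus 3 SD, per screening run, cut at about 20% in these data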;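 note: signal is peak over basal fluorescence ratio across a 100 second FLIPR read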
Target sequence (P37288 whole entry, looked up): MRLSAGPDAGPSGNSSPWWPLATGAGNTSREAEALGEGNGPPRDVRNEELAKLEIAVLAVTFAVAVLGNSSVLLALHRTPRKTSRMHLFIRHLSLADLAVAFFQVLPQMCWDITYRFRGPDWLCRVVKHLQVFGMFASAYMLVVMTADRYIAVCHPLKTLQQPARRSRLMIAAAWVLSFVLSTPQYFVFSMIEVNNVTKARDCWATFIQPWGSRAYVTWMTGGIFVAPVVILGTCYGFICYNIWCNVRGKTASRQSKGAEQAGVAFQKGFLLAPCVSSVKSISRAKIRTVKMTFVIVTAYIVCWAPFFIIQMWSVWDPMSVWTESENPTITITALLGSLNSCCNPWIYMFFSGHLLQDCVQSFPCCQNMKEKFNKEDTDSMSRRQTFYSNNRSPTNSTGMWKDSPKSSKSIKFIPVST
OXTR potentiate = human OXTR potentiators, primary screen, fluorescence, CHO-OTR cells, Fluo-8 calcium. Oxytocin receptor (Homo sapiens), P30559. Fluo-8 calcium fluorescence, potentiator mode; 0% = oxytocin EC15, 100% = EC100. activation, % at 3 µM. 0.061% of 320,000 active. AID 2445, 2010;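 active = activation above that plate's cutoff, the mean activation of tested compounds plus 3 SD, cut at about 6.6% in these data, passing the limit was not always enough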;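 note: 100% uses oxytocin at 75 nM as the full agonist control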
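Assay system: CHO cell line stably expressing human OTR | Also added: Oxytocin at about EC15, sub-maximal agonist stimulus | Times: Compound 6 min at room temperature before oxytocin, 100 s read | Measured by: Fluo-8 intracellular calcium fluorescence, ex 470-495, em 515-575 nm | Controls: EC15 oxytocin alone as 0%, 75 nM oxytocin as 100%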
OXTR ag confirm = human OXTR agonists, confirmation, fluorescence, CHO-OTR cells, triplicate; shares compounds with OXTR ag; Fluo-8 calcium fluorescence, agonist; activation, % at 3 µM; 20% of 390 active; AID 434963, 2010;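 active = mean activation above about 20% derived from the earlier single-dose screen, limit read from the data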;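 note: peak over minimum fluorescence ratio per well during a 100 second FLIPR read; 0% = DMSO alone and 100% = oxytocin high control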
V1R ag counter 3x = V1a receptor agonists, calcium signal, counter-screen for OXTR agonist project, triplicate, fluorescence, CHO-V1R cells | shares compounds with OXTR ag | Fluo-8 calcium fluorescence | activation, % at 3 µM | 10% of 390 active | AID 434991, 2010;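 active = mean activation over triplicate exceeds the hit threshold set in the earlier primary screen, cut at about 20% in these data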;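 note: peak over basal fluorescence ratio within a 100 second read; 0% = DMSO alone and 100% = 3 nM vasopressin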
Active calls of the source: *; / = no result shown; ! = repeats disagree.

SMILES	zfTRPN1 agonist	CRFR2-BP ag	TRPML3 ag	OXTR ag	V1aR counter	OXTR potentiate	OXTR ag confirm	V1R ag counter 3x
N#CC1=C(N)Oc2n[nH]c(-c3ccccc3)c2C12C(=O)Nc1ccccc12 (configuration not stated)	1	-1	0	23*	1	-20	0	0
CCN(CC(=O)Nc1c(F)cccc1F)C(=O)c1ccc2ccccc2n1	/	-1	/	0	0	4	/	/
COC(=O)C1=C(C)N(Cc2ccccc2)C(=NCCc2c[nH]c3ccccc23)N[C@H]1c1cccc(F)c1	/	8	/	22*	11	-9	7	4
COc1ccccc1C(=O)NNC(=S)NC(=O)c1ccco1	1	24	1	24*	14	-6	3	7
O=C(CN1CCN(S(=O)(=O)c2ccc(F)cc2)CC1)Nc1ccc2c(c1)OCCO2	0	-1	1	0	1	-9	/	/
Cc1ccc(S(=O)(=O)O/N=C2\CCCc3ccccc32)cc1	1	0	1	0	0	-8	/	/
COCC1CCN(C(=O)c2cc(COc3cc(C)c(Cl)c(C)c3)on2)C1 (configuration not stated)	/	1	/	3	7	-9	/	/
O=C(C1CCCCC1)N1CCCc2ccccc21	0	1	0	30*	-1	-20	5	0
Cc1ccc(N/N=C(\C#N)C(N)=S)c(C)c1	4	60*	2	24*	11	-12	7	6
Cc1ccc(C(=O)Nc2scc(-c3ccccc3)c2C(=O)O)cc1	/	-1	/	-2	-2	-1	/	/
C1CCC(C(CC2CCCCN2)C2CCCCC2)CC1 (configuration not stated)	0	0	1	21*!	10	-4	5	3
Cc1c(O)ccc(/C(Cc2ccc3ccccc3n2)=N\O)c1O	1	-5	2	22*	17	-24	13	7
COc1ccc(-c2csc(N(CCCN(C)C)C(=O)c3ccccc3Cl)n2)cc1	/	0	/	23*	15	-7	6	3
Cc1ccc(Cl)cc1NC(=O)CCS(=O)(=O)c1cccc2nonc12	/	-1	/	2	2	-4	/	/
CC(C)Oc1ccc(C(CCN)C2CCCCC2)cc1 (configuration not stated)	/	3	/	21*	6	-18	17	8
O=C(Nc1ccc(Cl)cc1Cl)c1cccc(N2C(=O)C=CC2=O)c1	/	20	/	0	-1	-5	/	/
CCCCN(CCCC)CCNC(=O)c1cn(CC)c2ccc(S(=O)(=O)N3CCCC3)cc2c1=O	/	4	/	1	0	-4	/	/
CC(C)c1nc2c(c(=O)c3ccccc3n2C)c(=O)n1CCc1ccccc1	21*	72*	9	28*	18	-14	15	13
Cc1ccccc1OCC(=O)Nc1ccc(N2CCN(C)CC2)c(Cl)c1	/	0	/	20*	13	-13	3	2
CN1/C(=C/C(=O)CSc2ccccc2C(=O)O)C(C)(C)c2ccccc21	1	2	1	2	2	2	/	/
Cc1ccc(NC(=O)c2ccccc2NS(=O)(=O)c2ccc(F)cc2)cc1S(=O)(=O)N1CCCCC1	6	46	3	11	10	-18	/	/
CN1CCC(N(C)S(=O)(=O)c2ccc(NC(=O)COc3ccc(Br)cc3Cl)cc2)CC1	/	4	/	25*	12	-17	9	8
COC(=O)C1=C(C)N(Cc2ccccc2)C(=NCc2ccccc2)N[C@H]1c1cccc(F)c1	/	4	/	20*	9	-10	9	5
COCC(=O)N1CCC(Oc2ccc(C(=O)N3CCN(C)C[C@@H]3C(C)C)cc2)CC1	/	-1	/	/	/	/	/	/
COc1ccc2nc(NC(=O)c3ccccc3O)sc2c1	/	22	/	20*	16	-25	11	9
SMILES	zfTRPN1 agonist	CRFR2-BP ag	TRPML3 ag	OXTR ag	V1aR counter	OXTR potentiate	OXTR ag confirm	V1R ag counter 3x
COc1ccc(C(CCNCc2ccc(OC(C)C)cc2)c2ccccc2OC)cc1 (configuration not stated)	/	1	/	22*	15	-18	12	9
CCOc1ccc(OCC)c(NC(=O)CSc2nnnn2CC)c1	-1	-1	0	22*	0	-16	-1	-1
CCc1cc(CNC(=O)c2cc(COc3ccc(C)nc3)on2)on1	/	0	/	1	2	5	/	/
N#Cc1cccc(NC(=O)COC(=O)c2cc(S(=O)(=O)Nc3ccccc3Cl)ccc2O)c1	/	47	/	20*	15	-10	11	11
CC(Oc1ccc(Cl)cc1)C(=O)NNC(=S)NC(=O)c1ccco1 (configuration not stated)	19	135*	1	26*	11	-13	38*	42*
COc1ccc(-c2ccc3c(c2)c(-c2cccs2)c(-c2cc(OC)cc(OC)c2)n3C)cc1	/	0	/	2	-1	-2	/	/
CCOc1cc(CNC2CCCC2)cc(Cl)c1OCc1ccc(F)cc1	0	-1	1	21*	10	-12	6	4
C=CCN1C(=O)/C(=C/c2ccc(O)c(OC)c2)S/C1=N/c1nccs1	32*	45	16*	20*	18	-10	27*	38*
O=C(NNC(=S)NCc1ccccc1)c1ccccc1OC(F)F	-1	-1	0	1	3	-11	/	/
COc1ccc(CC2(CO)CCN(CC3=Cc4cc(Cl)ccc4OC3)CC2)cc1	5	8	2	23*	19	-33	14	12
Cc1ccc(C(=O)NCCCNC(=O)Cc2ccc(Cl)cc2)cn1	/	-1	/	-1	-1	-8	/	/
Cc1ncc(CN2CCC(CO)(CCOc3ccccc3)CC2)s1	2	0	1	21*	0	-7	0	0
